Results taken from ChEMBL document CHEMBL1134049, “Antimitotic and cell growth inhibitory properties of combretastatin A-4-like ethers” (Bioorg Med Chem Lett, 2001).
Values belong to the molecule of their own block, whether it stands above or below them.

Tests used:
K562 [1] = assay: Concentration required for 50% inhibition of K562 human chronic myelogenous leukemia cell growth in MTT assay; type: functional, cell-based
How it was run: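 K562 cells grown at 37 °C with compound for 5 days; growth read by MTT assay; IC50 taken as concentration giving 50% decrease in cell growth.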

K562 [2] = assay: Effect upon G2 M phase of cell cycle relative to untreated control; type: functional, Homo sapiens; parameters: unit not given here
Tubulin [3] = molecular target: T1, Tubulin (Sus scrofa, UniProt P02554+P02550); assay: Effect on tubulin binding and the concentration required to cause 50% decrease in tubulin assembly at 350 nm.; type: protein assay
How it was run: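 Tubulin assembly followed by increase in turbidity at 350 nm; IC50 is the concentration causing 50% decrease in assembly.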

K562 [4] = assay: Effect upon G0-G1 phase of cell cycle relative to untreated control; type: functional, Homo sapiens; parameters: unit not given here
K562 [5] = assay: Effect upon S phase of cell cycle relative to untreated control; type: functional, Homo sapiens; parameters: unit not given here
Tubulin [6] = molecular target: T1, Tubulin; assay: Concentration required to cause 50% decrease in the binding of [3H]colchicine from purified porcine tubulin.; type: protein assay
P388 = assay: Concentration required for 50% inhibition of P388 murine leukemia cell growth in MTT assay; type: functional, cell-based; settings: Mus musculus
L1210 = assay: Concentration required for 50% inhibition of L1210 murine leukemia cell growth in MTT assay; type: functional, cell-based; settings: Mus musculus

- IC50 (K562 [1]): 380 nM
Compound: COc1ccc(Oc2cc(OC)c(OC)c(OC)c2)cc1

- IC50 (K562 [1]): 20 nM
- IC50 (Tubulin [3]): 6600 nM
- IC50 (Tubulin [6]): 36000 nM
Compound: COc1ccc(COc2cc(OC)c(OC)c(OC)c2)cc1O
- Activity (K562 [2]): 82.5
- Activity (K562 [4]): 3.5
- Activity (K562 [5]): 14

- IC50 (P388): 10 nM
Compound: COc1ccc(C(=O)c2cc(OC)c(OC)c(OC)c2)cc1O [PHENSTATIN]

- IC50 (K562 [1]): 2600 nM
- IC50 (Tubulin [3]): > 100000 nM
- IC50 (Tubulin [6]): 298000 nM
Compound: COc1ccc(Nc2cc(OC)c(OC)c(OC)c2)cc1O
- Activity (K562 [2]): 87.2
- Activity (K562 [4]): 3.4
- Activity (K562 [5]): 9.4

- IC50 (K562 [1]): 50 nM
- IC50 (Tubulin [3]): 16300 nM
- IC50 (Tubulin [6]): 36000 nM
Compound: COc1ccc(Oc2cc(OC)c(OC)c(OC)c2)cc1O
- Activity (K562 [2]): 73.4
- Activity (K562 [4]): 4.3
- Activity (K562 [5]): 22.3

- IC50 (P388): 19000 nM
Compound: COc1ccc([C@@H](O)[C@H](O)c2cc(OC)c(OC)c(OC)c2)cc1O

- IC50 (K562 [1]): 30000 nM
Compound: C=CCOc1cc(COc2cc(OC)c(OC)c(OC)c2)ccc1OC

Compound: COc1ccc(/C=C/c2cc(OC)c(OC)c(OC)c2)cc1O [E-COMBRETASTATIN A-4]
- IC50 (P388): 2.6 nM

- IC50 (K562 [1]): 2500 nM
Compound: COc1ccc(COc2cc(OC)c(OC)c(OC)c2)cc1OCC=O

- IC50 (P388): 33 nM
Compound: COc1ccc(CC(O)c2cc(OC)c(OC)c(OC)c2)cc1O (centres undefined)

- IC50 (K562 [1]): 60000 nM
Compound: COc1ccc(OCc2cc(OC)c(OC)c(OC)c2)cc1CO

- IC50 (K562 [1]): 90000 nM
Compound: COc1ccc(COc2cc(OC)c(OC)c(OC)c2)cc1OCC(O)CO (centres undefined)

- IC50 (K562 [1]): 24000 nM
Compound: COc1ccc(Oc2ccc(C)c(C)c2)cc1

- IC50 (L1210): > 50000 nM
Compound: COc1ccc(-c2cc(OC)c(OC)c(OC)c2)cc1O

- IC50 (K562 [1]): 51000 nM
Compound: COc1ccc(Oc2cc(OC)c(OC)c(OC)c2)cc1OCc1ccccc1

- IC50 (K562 [1]): 120 nM
- IC50 (Tubulin [3]): 22500 nM
- IC50 (Tubulin [6]): 226000 nM
Compound: COc1ccc(OCc2cc(OC)c(OC)c(OC)c2)cc1O
- Activity (K562 [2]): 78.3
- Activity (K562 [4]): 3.8
- Activity (K562 [5]): 17.9

- IC50 (P388): 2000 nM
Compound: COc1ccc([C@H](O)[C@@H](O)c2cc(OC)c(OC)c(OC)c2)cc1O

- IC50 (K562 [1]): 3000 nM
Compound: COc1ccc(Nc2cc(OC)c(OC)c(OC)c2)cc1

Compound: COc1ccc(/C=C\c2cc(OC)c(OC)c(OC)c2)cc1O [COMBRETASTATIN A4]
- IC50 (P388): 160 nM

- IC50 (K562 [1]): 15000 nM
Compound: COc1ccc(Nc2cc(OC)c(OC)c(OC)c2)cc1OCc1ccccc1

- IC50 (P388): 33000 nM
Compound: COc1ccc(C(O)Cc2cc(OC)c(OC)c(OC)c2)cc1O (centres undefined)

- IC50 (P388): 110 nM
Compound: COc1ccc(CCc2cc(OC)c(OC)c(OC)c2)cc1O

- IC50 (K562 [1]): 170 nM
- IC50 (Tubulin [3]): 600 nM
- IC50 (Tubulin [6]): 4000 nM
Compound: COc1ccc(OCc2cc(OC)c(OC)c(OC)c2)cc1C=O
- Activity (K562 [2]): 57.8
- Activity (K562 [4]): 9.1
- Activity (K562 [5]): 33.1

- IC50 (K562 [1]): 21000 nM
Compound: COc1ccc(C#Cc2cc(OC)c(OC)c(OC)c2)cc1O
